The values below come from ChEMBL document CHEMBL3259569 (J Med Chem, 2014).

For orientation: IC50 means the midpoint of a concentration-inhibition curve. Lower therefore signals greater potency in that assay. Broadly, the half-life is the time in which the quantity being followed falls by half. Usually AUC(0-inf) stands for the area under the concentration-time curve extrapolated to infinity.

Series [1] in a line: Cytotoxicity against human MKN45 cells by MTT assay. In kind it is functional, cell-based. The note with it: MKN-45. For orientation: Tetrazolium assays rely on reduction of a dye to a coloured formazan, in cell work by metabolically active cells.
Series [2] concerns HCT-116. Put plainly: Induction of apoptosis in p53 knock down human HCT116 cells assessed as caspase-3 activation at 1 uM after 24 hrs by immunoblotting analysis. In kind it is functional, cell-based.
The subject of series [3] is HCT-116. Briefly: Induction of apoptosis in human HCT116 cells assessed as accumulation at sub-G1 phase after 24 hrs by propidium iodide staining-based flow cytometric analysis. In kind it is functional, cell-based. The method in brief:
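HCT116 cells treated with indicated concentrations for 24 h; DNA content analyzed by flow cytometry for cell cycle distribution and sub-G1 fraction; means of at least three independent experiments.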

Series [4] has as its system HCT-116. Briefly: Induction of apoptosis in human HCT116 cells assessed as PARP cleavage after 24 hrs by Western blotting analysis. In kind it is functional, cell-based. The procedure, abridged: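 HCT116 cells treated with indicated concentrations for 24 h; lysates probed by Western blot for caspase 3 and PARP cleavage.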
(Immunoblotting shows a protein as a band on a membrane.)

Series [5] addresses T1, Protein deacetylase HDAC6 (Homo sapiens, UniProt Q9UBN7).
T1 sequence (Q9UBN7 whole entry): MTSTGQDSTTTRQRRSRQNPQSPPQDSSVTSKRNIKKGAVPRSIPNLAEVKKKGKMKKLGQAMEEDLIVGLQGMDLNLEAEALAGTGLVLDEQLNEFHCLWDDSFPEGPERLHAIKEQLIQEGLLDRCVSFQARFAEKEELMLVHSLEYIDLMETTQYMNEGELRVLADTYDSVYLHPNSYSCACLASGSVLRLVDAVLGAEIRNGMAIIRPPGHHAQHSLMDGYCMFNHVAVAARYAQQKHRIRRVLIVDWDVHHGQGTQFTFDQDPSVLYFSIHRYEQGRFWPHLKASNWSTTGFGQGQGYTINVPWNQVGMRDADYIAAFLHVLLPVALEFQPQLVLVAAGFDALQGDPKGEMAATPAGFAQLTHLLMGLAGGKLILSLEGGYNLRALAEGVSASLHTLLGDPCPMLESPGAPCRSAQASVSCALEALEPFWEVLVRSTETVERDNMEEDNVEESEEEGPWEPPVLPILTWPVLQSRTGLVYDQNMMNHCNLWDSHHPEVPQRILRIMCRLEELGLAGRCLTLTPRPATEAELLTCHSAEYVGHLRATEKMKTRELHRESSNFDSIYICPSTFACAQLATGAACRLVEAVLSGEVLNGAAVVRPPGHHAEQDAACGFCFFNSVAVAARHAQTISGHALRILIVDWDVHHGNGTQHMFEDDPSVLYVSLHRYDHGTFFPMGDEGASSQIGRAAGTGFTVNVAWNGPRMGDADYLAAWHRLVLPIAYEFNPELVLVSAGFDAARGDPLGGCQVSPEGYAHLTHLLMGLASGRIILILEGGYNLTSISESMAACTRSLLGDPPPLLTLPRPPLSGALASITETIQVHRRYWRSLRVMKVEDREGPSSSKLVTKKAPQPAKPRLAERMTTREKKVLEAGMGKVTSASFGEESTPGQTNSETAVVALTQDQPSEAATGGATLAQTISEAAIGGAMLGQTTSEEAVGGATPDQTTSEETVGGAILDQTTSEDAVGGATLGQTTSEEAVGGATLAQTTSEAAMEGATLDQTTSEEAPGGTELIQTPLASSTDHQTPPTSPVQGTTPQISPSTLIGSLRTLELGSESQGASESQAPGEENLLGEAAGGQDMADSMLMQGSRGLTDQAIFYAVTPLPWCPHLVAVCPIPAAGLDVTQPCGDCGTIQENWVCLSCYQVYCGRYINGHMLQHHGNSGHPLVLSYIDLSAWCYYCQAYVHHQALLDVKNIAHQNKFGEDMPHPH
Briefly: Inhibition of HDAC6 (unknown origin) using RHKK(Ac) (379 to 382) p53 peptide as substrate by fluorescence assay.

In series [6] the target is T2, Polyamine deacetylase HDAC10 (Homo sapiens, UniProt Q969S8).
T2 sequence (Q969S8 whole entry): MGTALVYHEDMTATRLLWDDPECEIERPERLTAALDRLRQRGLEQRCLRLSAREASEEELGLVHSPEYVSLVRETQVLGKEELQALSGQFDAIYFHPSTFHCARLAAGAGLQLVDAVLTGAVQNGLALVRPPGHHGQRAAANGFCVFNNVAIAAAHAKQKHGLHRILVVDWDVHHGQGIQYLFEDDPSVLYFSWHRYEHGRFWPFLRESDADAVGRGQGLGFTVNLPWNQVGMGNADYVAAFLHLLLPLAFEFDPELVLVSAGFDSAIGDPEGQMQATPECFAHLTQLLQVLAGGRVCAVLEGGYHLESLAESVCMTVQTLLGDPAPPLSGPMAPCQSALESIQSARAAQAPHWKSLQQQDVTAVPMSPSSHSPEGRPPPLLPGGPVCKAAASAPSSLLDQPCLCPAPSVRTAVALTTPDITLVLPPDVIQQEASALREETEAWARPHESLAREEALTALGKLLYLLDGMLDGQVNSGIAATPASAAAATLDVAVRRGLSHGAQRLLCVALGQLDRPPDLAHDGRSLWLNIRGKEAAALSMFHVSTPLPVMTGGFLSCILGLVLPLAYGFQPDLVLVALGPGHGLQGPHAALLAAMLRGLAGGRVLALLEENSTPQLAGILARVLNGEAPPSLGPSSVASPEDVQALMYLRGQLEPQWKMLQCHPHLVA
Briefly: Inhibition of HDAC10 (unknown origin) by fluorescence assay. The procedure, abridged: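 Run by a contract testing lab. Compounds were dissolved in DMSO and tested in 10-dose IC50 mode, using 3-fold serial dilution starting at 10 μM. IC50 was taken from the dose series.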

The nature of series [7]: Half life in ICR mouse at 2 mg/kg, iv by LC-MS/MS analysis. In kind it is ADME, organism-based. Set-up: dose 2 mg/kg, route intravenous. The conditions noted are these: in vivo.
The nature of series [8]: AUC (0 to infinity) in ICR mouse at 10 mg/kg, po by LC-MS/MS analysis. In kind it is ADME, organism-based. Set-up: time infinity, dose 10 mg/kg, route oral. The note with it: plasma.

Active and inactive are the calls of the source. The rule behind the calls is not given here.

Turning to `O=C(/C=C/c1cccc(S(=O)(=O)n2ccc3cccnc32)c1)NO`, the half-inhibitory concentration (IC50) came to 2510 nM in series [1], 5.2 nM in series [5] and 4130 nM in series [6]. The result in the series on HCT-116 [2] was inactive. For the same compound, the Activity entry in the series on HCT-116 [3] and in the series with HCT-116 [4] was “Dose-dependent effect” throughout. In series [7], this compound showed a half-life of 2.5 h. Also, the AUC(0-inf) in series [8] stood at 466 ng·h/mL.
